The record followed here is ChEMBL document CHEMBL1134388, “Nonpeptide cholecystokinin-2 receptor agonists” (J Med Chem, 2001).

Experiment [1] has as its target T1, Gastrin/cholecystokinin type B receptor (Rattus norvegicus) (UniProt P30553).
T1 sequence (whole entry): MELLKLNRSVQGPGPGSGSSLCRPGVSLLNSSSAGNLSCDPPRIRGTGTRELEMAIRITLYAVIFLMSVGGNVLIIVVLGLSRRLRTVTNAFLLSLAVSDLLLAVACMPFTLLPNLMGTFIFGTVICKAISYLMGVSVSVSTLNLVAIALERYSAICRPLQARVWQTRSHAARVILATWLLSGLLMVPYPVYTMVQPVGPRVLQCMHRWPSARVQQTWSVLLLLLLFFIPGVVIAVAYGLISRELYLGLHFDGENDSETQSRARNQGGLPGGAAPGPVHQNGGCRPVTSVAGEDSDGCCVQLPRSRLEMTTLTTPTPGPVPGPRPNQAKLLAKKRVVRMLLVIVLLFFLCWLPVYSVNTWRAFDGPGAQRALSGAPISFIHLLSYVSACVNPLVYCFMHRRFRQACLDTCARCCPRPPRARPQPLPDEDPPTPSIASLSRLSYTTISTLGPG
Kind of experiment: Antagonistic activity against CCK2 receptor in rat stomach. It counts as functional, tissue-based.

Experiment [2] concerns the target T2, Gastrin/cholecystokinin type B receptor (Mus musculus) (UniProt P56481).
T2 sequence (whole entry): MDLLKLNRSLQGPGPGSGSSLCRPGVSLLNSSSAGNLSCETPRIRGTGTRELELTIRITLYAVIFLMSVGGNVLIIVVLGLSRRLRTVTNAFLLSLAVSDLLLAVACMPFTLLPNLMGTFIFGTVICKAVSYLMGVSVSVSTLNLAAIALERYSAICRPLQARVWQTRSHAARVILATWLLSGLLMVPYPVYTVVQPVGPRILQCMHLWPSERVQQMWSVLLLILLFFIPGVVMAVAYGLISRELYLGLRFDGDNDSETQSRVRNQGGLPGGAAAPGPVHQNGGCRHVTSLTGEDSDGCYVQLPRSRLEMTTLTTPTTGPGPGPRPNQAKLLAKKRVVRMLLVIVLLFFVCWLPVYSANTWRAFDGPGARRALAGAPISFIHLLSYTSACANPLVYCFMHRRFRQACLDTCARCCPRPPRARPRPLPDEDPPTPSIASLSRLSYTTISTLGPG
Briefly: Antagonistic activity against CCK2 receptor in mouse cortex assay using [125 I]-BH-CCK-8S. It counts as functional, tissue-based. The gist of the method: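 Radioligand competition binding to CCK2 sites in mouse cerebral cortex homogenates against 20 pM [125I]BH-CCK-8S; pKB reported as mean ± SEM from at least three separate experiments.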

For experiment [3], the species on record is Mus musculus. Kind of experiment: Effect on acid secretion was determined in isolated,lumen-perfused immature mouse stomach; Acid secretion. In kind it is functional. The gist of the method: (§1)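 Isolated, lumen-perfused mouse stomach; compound applied alone and acid secretion observed, scored as present or absent. Tested as bis(N-methyl-D-glucamine) salts.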

The species named for experiment [4] is Mus musculus. Briefly: Charecterization of agonist response of ligand in mouse stomach bioassay measured as affinity of L-365260. In kind it is functional.
The species named for experiment [5] is Mus musculus. Kind of experiment: Charecterization of agonist response of ligand in mouse stomach bioassay. It counts as functional.
Experiment [6] is filed under the species Mus musculus. Briefly: Effect on acid secretion was determined in isolated,lumen-perfused immature mouse stomach; No acid secretion. In kind it is functional. The gist of the method:
as §1

Calls of active or inactive are those of the source. No cut-off for these calls is given here.

As to `CCCCn1ccc2cc(C(=O)NCC34CC5CC(CC(C5)C3)C4)c(C(=O)N[C@@H](Cc3ccccc3)C(=O)Nc3cc(C(=O)O)cc(C(=O)O)c3)cc21`, the pKB in experiment [1] was 6.86; in experiment [2], 7.52. Further, the Acid secretion entry in experiment [3] was “Active”.

For the compound `Cn1ccc2cc(C(=O)N[C@@H](Cc3ccccc3)C(=O)Nc3cc(C(=O)O)cc(C(=O)O)c3)c(C(=O)NCC34CC5CC(CC(C5)C3)C4)cc21` (stereo in doubt; 4) [listing 1 of 2 here], in experiment [4], the pKB amounted to 7.02. The compound also registered a pA50 in experiment [5] of 8.69.

On to `Cn1ccc2cc(C(=O)N[C@@H](Cc3ccccc3)C(=O)Nc3cc(C(=O)O)cc(C(=O)O)c3)c(C(=O)NCC34CC5CC(CC(C5)C3)C4)cc21` (stereo in doubt; 4) [listing 2 of 2 here], for which the figures for the pKB in experiment [1] and in experiment [2] were 8.99 and 9.43, respectively. For the same compound, the Acid secretion entry in experiment [3] was “Active”.

For `Cn1cnc2cc(C(=O)N[C@@H](Cc3ccccc3)C(=O)Nc3cc(C(=O)O)cc(C(=O)O)c3)c(C(=O)NCC34CC5CC(CC(C5)C3)C4)cc21`, the pKB was determined as 8.95 in experiment [1] and 7.6 in experiment [2]. Also, the Acid secretion result in experiment [3] was “Active”.

With `CSCC[C@H](NC(=O)[C@H](Cc1c[nH]c2ccccc12)NC(=O)CCNC(=O)OC(C)(C)C)C(=O)N[C@@H](CC(=O)O)C(=O)N[C@@H](Cc1ccccc1)C(N)=O` [PENTAGASTRIN], the Kb in experiment [4] (read-out: pA2 (converted)) is 9.77 nM. For the same compound, the pA50 in experiment [5] stood at 7.73.

As for `O=C(O)c1cc(NC(=O)[C@H](Cc2ccccc2)NC(=O)c2cc3cc[nH]c3cc2C(=O)NCC23CC4CC(CC(C4)C2)C3)cc(C(=O)O)c1`, the results for the pKB in experiment [1] and in experiment [2] were 9.9 and 8.96, respectively.

For `CCCCn1ccc2cc(C(=O)N[C@@H](Cc3ccccc3)C(=O)Nc3cc(C(=O)O)cc(C(=O)O)c3)c(C(=O)NCC34CC5CC(CC(C5)C3)C4)cc21`, the pKB in experiment [1] is 7.35; in experiment [2], 8.44. The Acid secretion entry in experiment [3] is “Active”.

Turning to `Cn1ccc2cc(C(=O)N[C@@H](Cc3ccccc3)C(=O)Nc3cc(C(=O)O)cc(C(=O)O)c3)c(C(=O)NCC34CC5CC(CC(C5)C3)C4)cc21` (stereo in doubt; 3) [listing 1 of 2 here], the pKB in experiment [1] was determined as 9.8; in experiment [2], 8.42. Further, the Acid secretion entry in experiment [3] was “Active”.

In experiment [4], `Cn1ccc2cc(C(=O)N[C@@H](Cc3ccccc3)C(=O)Nc3cc(C(=O)O)cc(C(=O)O)c3)c(C(=O)NCC34CC5CC(CC(C5)C3)C4)cc21` (stereo in doubt; 3) [listing 2 of 2 here] gave a pKB of 7.04. In addition, the pA50 in experiment [5] stood at 8.4.

On to `O=C(O)c1cc(NC(=O)[C@H](Cc2ccccc2)NC(=O)c2cc3[nH]ccc3cc2C(=O)NCC23CC4CC(CC(C4)C2)C3)cc(C(=O)O)c1`, for which the pKB turned out to be 9.26 in experiment [1] and 7.87 in experiment [2]. The Acid secretion entry in experiment [6] was “inactive”.

Turning to `Cn1ccc2cc(C(=O)NCC34CC5CC(CC(C5)C3)C4)c(C(=O)N[C@@H](Cc3ccccc3)C(=O)Nc3cc(C(=O)O)cc(C(=O)O)c3)cc21`, the pKB in experiment [1] amounted to 8.57; in experiment [2], 8.36. The compound further returned a pA50 in experiment [5] of 7.94. For the same compound, the Acid secretion entry in experiment [3] was “Active”.

For the compound `CC(=O)n1ccc2cc(C(=O)N[C@@H](Cc3ccccc3)C(=O)Nc3cc(C(=O)O)cc(C(=O)O)c3)c(C(=O)NCC34CC5CC(CC(C5)C3)C4)cc21`, the pKB stood at 8.72 in experiment [1] and 8.74 in experiment [2].
